Results published in paper PMC7649109 (International Journal for Parasitology: Drugs and Drug …, 2020).
“And” between values parts separate entries of the source, which are not always exact repeats. Identical values can stand only once. Like-named read-outs stand apart in the source and are kept apart here.

Assays:
[1] = test system: Trypanosoma congolense IL3000; experiment: resazurin viability assay, T. congolense IL3000 bloodstream forms; format: cell-based
How it was run: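 Bloodstream-form parasites were grown in MEM base with 10% goat serum, 14 μL/L β-mercaptoethanol, glutamine and antibiotics at 34 °C/5% CO2. Cells at 5 × 10^4/well were exposed to 23 doubling dilutions plus no-drug controls, with DMSO held at 1% (v/v) per well, for 48 h. Resazurin was then added for a further 24 h. EC50 is the mean ± SEM of ≥3 independent determinations.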

U937 cell line = experiment: cytotoxicity, resazurin assay on U937 cell line; format: cell-based, human
[2] = cytotoxicity, resazurin assay on U937 cell line; format: cell-based, human; conditions: human, U937 cells
[3] = test system: Trypanosoma congolense 6C3; experiment: resazurin viability assay, diminazene-resistant T. congolense clone 6C3; format: cell-based; conditions: for RF (Resistance factor): Table 6; for EC50: Trypanosoma congolense, T. congolense 6C3
How it was run: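 IL3000 and diminazene-resistant 6C3 T. congolense bloodstream forms grown in MEM base with 10% goat serum, 14 μL/L β-mercaptoethanol, glutamine and antibiotics at 34 °C/5% CO2. 5 × 10^4 cells/well exposed to 23 doubling dilutions (1% v/v DMSO) plus no-drug controls for 48 h, then resazurin for a further 24 h. EC50 from ≥3 independent determinations. RF = […]; unpaired two-tailed t-test versus IL3000.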

T. brucei B48 = experiment: resazurin viability assay, multi-drug resistant T. brucei B48; format: cell-based, Trypanosoma brucei; conditions: for RF (Resistance factor): Table 5; for RF (Resistance factor) / R. F (Resistance factor): B48 versus s427 WT; for EC50: Trypanosoma brucei; for R. F (Resistance factor): Table 1
How it was run: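 s427 wild-type and B48 T. b. brucei bloodstream forms cultured in HMI-9 with 10% FBS at 37 °C/5% CO2. Wells of 2 × 10^4 cells received 23 doubling dilutions (1% v/v DMSO) plus no-drug controls for 48 h, followed by resazurin and 24 h more incubation. EC50 from ≥3 independent determinations. […]; unpaired two-tailed t-test versus s427.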

T. brucei S427WT = experiment: resazurin viability assay, T. brucei s427 wild-type bloodstream forms; format: cell-based; conditions: Trypanosoma brucei
How it was run: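 Bloodstream forms grown in complete HMI-9 with 10% fetal bovine serum at 37 °C/5% CO2. 2 × 10^4 cells/well were exposed for 48 h to 23 doubling dilutions of the test compound or extract, with no-drug controls and 1% (v/v) DMSO per well. Resazurin was then added for a further 24 h. EC50 is the mean ± SEM of at least 3 independent determinations.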

[4] = cytotoxicity, resazurin assay on RAW 246.7 cell line; format: cell-based, murine; conditions: mouse, RAW 264.7 macrophage cells (also printed RAW 246.7)
RAW 246.7 cell line = experiment: as above; format: cell-based, murine
[5] = read-out: EC50, AVG ± SEM, Table 6, purified compounds, n = 3
[6] = read-out: EC50, AVG ± SEM, Table 5, purified compounds, T. b. brucei B48, n = 3
[7] = read-out: EC50, AVG ± SEM, Table 5, purified compounds, T. b. brucei s427 WT, n = 3
[8] = read-out: EC50, AVG ± SEM, Table 2, control, footnote b: EC50 in μM

For `C=CC(C)(C)c1c(O)cc2c(c1O)C(=O)C[C@@H](c1ccc(O)cc1)O2` [Compound 2, 6-(1,1-dimethylallyl)naringenin], the EC50 [1, 5] was 7.35 µg/mL and 21.6 µM, the “Selectivity Index (SI) Tbb427 WT” value (U937 cell line; EC50 (U937)/EC50 (T. b. brucei 427 WT)) was 22.8 and the “Selectivity Index (SI) TcoIL3000” value (U937 cell line; EC50 (U937)/EC50 (T. congolense IL3000)) was 9.0. For the same compound, the EC50 at 24 h [2] was 51.2 µg/mL and 150 µM, the “RF (Resistance factor)” value ([3]; 6C3 versus IL3000) was 0.77 and the EC50 [3, 5] was 5.69 µg/mL and 16.7 µM. The “RF (Resistance factor)” value (T. brucei B48) was 1.02, the EC50 (T. brucei B48; [6]) was 2.28 µg/mL and 6.69 µM and the EC50 (T. brucei S427WT; [7]) was 2.24 µg/mL and 6.58 µM. The EC50 at 24 h [4] was 79.9 µg/mL and 235 µM, the “Selectivity Index (SI) Tbb427 WT” value (RAW 246.7 cell line; EC50 (RAW 246.7)/EC50 (T. b. brucei 427 WT)) was 35.7 and the “Selectivity Index (SI) TcoIL3000” value (RAW 246.7 cell line; EC50 (RAW 246.7)/EC50 (T. congolense IL3000)) was 14.0.

For `N=C(N)c1ccc(/N=N/Nc2ccc(C(=N)N)cc2)cc1` [Diminazene], the EC50 [1, 8] was 0.2 ± 0.03 µM, the EC50 [1, 5] was 0.15 ± 0.03 µM and the “R. F (Resistance factor)” value ([3]; Table 2, 6C3 versus IL3000) was 7.75. For the same compound, the “RF (Resistance factor)” value ([3]; 6C3 versus IL3000) was 9.81, the “RF (Resistance factor)” value ([3]; 6C3 versus IL3000, listed as diminazene) was 9.8 and the EC50 [3, 8] was 1.51 ± 0.09 µM. The EC50 [3, 5] was 1.45 ± 0.04 µM.

For `N=C(N)c1ccc(OCCCCCOc2ccc(C(=N)N)cc2)cc1` [Pentamidine], the “R. F (Resistance factor)” value (T. brucei B48) was 157.84, the “R. F (Resistance factor)” value (T. brucei B48; listed as pentamidine) was 158 and the “RF (Resistance factor)” value (T. brucei B48) was 144.08. The “RF (Resistance factor)” value (T. brucei B48; listed as pentamidine) was 144, the EC50 (T. brucei B48; read-out: EC50, AVG ± SEM, Table 1, control, footnote b: EC50 in μM, T. brucei B48) was 0.482 ± 0.02 µM and the EC50 (T. brucei B48; [6]) was 0.493 ± 0.04 µM. It also gave an EC50 (T. brucei S427WT; read-out: EC50, AVG ± SEM, Table 1, control, footnote b: EC50 in μM, T. brucei s427 WT) of 0.0031 ± 0.0003 µM and an EC50 (T. brucei S427WT; [7]) of 0.0034 ± 0.0004 µM.
